Reference: ChEMBL document CHEMBL1275484, “Rifampin and rifaximin resistance in clinical isolates of Clostridium difficile” (Antimicrob Agents Chemother, 2008)
Converted amounts (≈) assume the structure as drawn.

Key:
Assay type in all cases: functional
Clostridioides difficile [1] = assay: Antimicrobial activity against Clostridium difficile isolate 36 by agar dilution method
In short: (§1)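 MIC by CLSI reference agar dilution for anaerobes, with endpoints read per M11-A7 and C. difficile […] as control. Rifaximin was dissolved in methanol, diluted in 0.1 M phosphate buffer pH 7.4 plus 0.45% SDS, and tested at 0.0009–256 μg/ml. Rifampin was dissolved in methanol, diluted in water, and tested at 0.00001–256 μg/ml.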

Clostridioides difficile [2] = assay: Antimicrobial activity against Clostridium difficile isolate 39 by agar dilution method
In short: (§2)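 CLSI reference agar dilution method for anaerobes, with endpoints read per guideline M11-A7. Rifaximin was dissolved in methanol, diluted in 0.1 M phosphate buffer (pH 7.4) with 0.45% SDS, and tested at 0.0009–256 μg/ml. Rifampin was dissolved in methanol, diluted in water, and tested at 0.00001–256 μg/ml. C. difficile ATCC […] served as control. Isolates were typed by HindIII REA.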

Clostridioides difficile [3] = assay: Antimicrobial activity against Clostridium difficile isolate 43 by agar dilution method; in short: as §2
Clostridioides difficile [4] = assay: Antimicrobial activity against Clostridium difficile isolate 46 by agar dilution method; in short: as §2
Clostridioides difficile [5] = assay: Antimicrobial activity against Clostridium difficile isolate 52 by agar dilution method; in short: as §2
Clostridioides difficile [6] = assay: Antimicrobial activity against Clostridium difficile isolate 63 by agar dilution method
In short: (§3)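 CLSI reference agar dilution for anaerobes, with endpoints read per guideline M11-A7. Rifaximin was dissolved in methanol, diluted in 0.1 M phosphate buffer pH 7.4 with 0.45% SDS, and tested at 0.0009–256 μg/ml. Rifampin was dissolved in methanol, diluted in water, and tested at 0.00001–256 μg/ml. Control strain: C. difficile ATCC […]. Isolates were typed by HindIII REA.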

Clostridioides difficile [7] = assay: Antimicrobial activity against rifaximin-resistant Clostridium difficile isolate 66 expressing RpoB D492N and R505K mutants by agar dilution method
In short: as §1, with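 “MICs were found” for “MIC”, “by the” for “by”, “dilution method” for “dilution”, “with” for “plus”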

Clostridioides difficile [8] = assay: Antimicrobial activity against Clostridium difficile isolate 69 by agar dilution method; in short: as §3
Clostridioides difficile [9] = assay: Antimicrobial activity against Clostridium difficile isolate 70 by agar dilution method; in short: as §3
Clostridioides difficile [10] = assay: Antimicrobial activity against Clostridium difficile isolate 71 by agar dilution method; in short: as §3
Clostridioides difficile [11] = assay: Antimicrobial activity against Clostridium difficile isolate 75 by agar dilution method; in short: as §3
Clostridioides difficile [12] = assay: Antimicrobial activity against Clostridium difficile isolate 77 by agar dilution method; in short: as §3
Clostridioides difficile [13] = assay: Antimicrobial activity against Clostridium difficile isolate 79 by agar dilution method; in short: as §3
Clostridioides difficile [14] = assay: Antimicrobial activity against Clostridium difficile isolate 80 by agar dilution method; in short: as §3
Clostridioides difficile [15] = assay: Antimicrobial activity against rifaximin-resistant Clostridium difficile isolate 4 expressing RpoB S488T and R505K mutants by Etest
In short: (§4)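 Rifampin Etest on clinical C. difficile isolates typed by HindIII REA, run per the strip manufacturer's instructions on brucella blood agar, with the MIC read from the strip.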

Clostridioides difficile [16] = assay: Antimicrobial activity against Clostridium difficile isolate 9 by Etest
In short: (§5)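 Rifampin MIC by Etest on brucella blood agar, run per the strip manufacturer's instructions, against clinical isolates typed by HindIII REA.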

Clostridioides difficile [17] = assay: Antimicrobial activity against Clostridium difficile isolate 15 by Etest
In short: (§6)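 Rifampin MIC by Etest strip on brucella blood agar, run per the strip maker's instructions. Isolates were HindIII REA-typed clinical C. difficile.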

Clostridioides difficile [18] = assay: Antimicrobial activity against Clostridium difficile isolate 23 by Etest; in short: as §6
Clostridioides difficile [19] = assay: Antimicrobial activity against Clostridium difficile isolate 25 by Etest; in short: as §6
Clostridioides difficile [20] = assay: Antimicrobial activity against Clostridium difficile isolate 27 by Etest; in short: as §6
Clostridioides difficile [21] = assay: Antimicrobial activity against Clostridium difficile isolate 29 by Etest; in short: as §6
Clostridioides difficile [22] = assay: Antimicrobial activity against Clostridium difficile isolate 30 by Etest; in short: as §6
Clostridioides difficile [23] = assay: Antimicrobial activity against Clostridium difficile isolate 33 by Etest; in short: as §6
Clostridioides difficile [24] = assay: Antimicrobial activity against Clostridium difficile isolate 35 by Etest; in short: as §6
Clostridioides difficile [25] = assay: Antimicrobial activity against Clostridium difficile isolate 37 by Etest; in short: as §6
Clostridioides difficile [26] = assay: Antimicrobial activity against Clostridium difficile isolate 40 by Etest
In short: (§7)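 Rifampin Etest strips were run on brucella blood agar following the manufacturer's instructions to give an MIC. Clinical isolates were typed by HindIII REA.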

Clostridioides difficile [27] = assay: Antimicrobial activity against Clostridium difficile isolate 51 by Etest; in short: as §7
Clostridioides difficile [28] = assay: Antimicrobial activity against Clostridium difficile isolate 54 by Etest; in short: as §7
Clostridioides difficile [29] = assay: Antimicrobial activity against Clostridium difficile isolate 57 by Etest; in short: as §7
Clostridioides difficile [30] = assay: Antimicrobial activity against Clostridium difficile isolate 58 by Etest; in short: as §7
Clostridioides difficile [31] = assay: Antimicrobial activity against rifaximin-resistant Clostridium difficile isolate 65 expressing RpoB H502N and R505K mutants by Etest; in short: as §4
Clostridioides difficile [32] = assay: Antimicrobial activity against rifaximin-resistant Clostridium difficile isolate 68 expressing RpoB H502Y mutant by Etest; in short: as §4
Clostridioides difficile [33] = assay: Antimicrobial activity against Clostridium difficile isolate 69 by Etest; in short: as §5
Clostridioides difficile [34] = assay: Antimicrobial activity against Clostridium difficile isolate 72 by Etest; in short: as §5
Clostridioides difficile [35] = assay: Antimicrobial activity against Clostridium difficile isolate 74 by Etest; in short: as §5
Clostridioides difficile [36] = assay: Antimicrobial activity against Clostridium difficile isolate 75 by Etest; in short: as §5
Clostridioides difficile [37] = assay: Antimicrobial activity against Clostridium difficile isolate 79 by Etest; in short: as §5
Clostridioides difficile [38] = assay: Antimicrobial activity against Clostridium difficile isolate 1 by agar dilution method; in short: as §1
Clostridioides difficile [39] = assay: Antimicrobial activity against Clostridium difficile isolate 5 by agar dilution method; in short: as §2
Clostridioides difficile [40] = assay: Antimicrobial activity against Clostridium difficile isolate 9 by agar dilution method; in short: as §3
Clostridioides difficile [41] = assay: Antimicrobial activity against Clostridium difficile isolate 11 by agar dilution method; in short: as §1
Clostridioides difficile [42] = assay: Antimicrobial activity against Clostridium difficile isolate 13 by agar dilution method; in short: as §1
Clostridioides difficile [43] = assay: Antimicrobial activity against Clostridium difficile isolate 16 by agar dilution method; in short: as §1
Clostridioides difficile [44] = assay: Antimicrobial activity against rifaximin-resistant Clostridium difficile isolate 17 expressing RpoB H502N and I548M mutants by agar dilution method
In short: as §1, with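 “MICs were found” for “MIC”, “by the” for “by”, “dilution method” for “dilution”, “with” for “plus”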

Clostridioides difficile [45] = assay: Antimicrobial activity against rifaximin-resistant Clostridium difficile isolate 18 expressing RpoB R505K mutant by agar dilution method
In short: as §1, with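 “MICs were found” for “MIC”, “by the” for “by”, “dilution method” for “dilution”, “with” for “plus”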

Clostridioides difficile [46] = assay: Antimicrobial activity against Clostridium difficile isolate 20 by agar dilution method; in short: as §1
Clostridioides difficile [47] = assay: Antimicrobial activity against rifaximin-resistant Clostridium difficile isolate 21 expressing RpoB H502N and R505K mutants by agar dilution method
In short: as §1, with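 “MICs were found” for “MIC”, “by the” for “by”, “dilution method” for “dilution”, “with” for “plus”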

Clostridioides difficile [48] = assay: Antimicrobial activity against rifaximin-resistant Clostridium difficile isolate 22 expressing RpoB H502N and R505K mutants by agar dilution method
In short: as §1, with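 “MICs were found” for “MIC”, “by the” for “by”, “dilution method” for “dilution”, “with” for “plus”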

Clostridioides difficile [49] = assay: Antimicrobial activity against Clostridium difficile isolate 23 by agar dilution method; in short: as §1
Clostridioides difficile [50] = assay: Antimicrobial activity against Clostridium difficile isolate 29 by agar dilution method; in short: as §1

With `CO[C@H]1/C=C/O[C@@]2(C)Oc3c(C)c(O)c4c(O)c(c(/C=N/N5CCN(C)CC5)c(O)c4c3C2=O)NC(=O)/C(C)=C\C=C\[C@H](C)[C@H](O)[C@@H](C)[C@@H](O)[C@@H](C)[C@H](OC(C)=O)[C@@H]1C` [RIFAMPIN] as the molecule, how does the MIC (Clostridioides difficile [1]) read?
The MIC was 0.9 ng/mL (≈ 1.09 nM).

And the MIC (Clostridioides difficile [2])?
Its MIC is 0.9 ng/mL (≈ 1.09 nM).

What about the MIC (Clostridioides difficile [3]) of the same molecule?
Its MIC is 0.4 ng/mL (≈ 0.486 nM).

What about the MIC (Clostridioides difficile [4]) of the same molecule?
Its MIC is 0.9 ng/mL (≈ 1.09 nM).

What about the MIC (Clostridioides difficile [5]) of the same molecule?
Its MIC is 1.9 ng/mL (≈ 2.31 nM).

And the MIC (Clostridioides difficile [6])?
Its MIC is 0.4 ng/mL (≈ 0.486 nM).

What about the MIC (Clostridioides difficile [7]) of the same molecule?
The MIC was greater than 256000 ng/mL.

And the MIC (Clostridioides difficile [8])?
The MIC was 0.06 ng/mL (≈ 0.0729 nM).

What about the MIC (Clostridioides difficile [9]) of the same molecule?
Its MIC is 0.06 ng/mL (≈ 0.0729 nM).

And the MIC (Clostridioides difficile [10])?
The MIC was 0.06 ng/mL (≈ 0.0729 nM).

What about the MIC (Clostridioides difficile [11]) of the same molecule?
The MIC was 0.06 ng/mL (≈ 0.0729 nM).

And the MIC (Clostridioides difficile [12])?
Its MIC is 0.06 ng/mL (≈ 0.0729 nM).

And the MIC (Clostridioides difficile [13])?
Its MIC is 0.06 ng/mL (≈ 0.0729 nM).

What about the MIC (Clostridioides difficile [14]) of the same molecule?
The MIC was 0.06 ng/mL (≈ 0.0729 nM).

And the MIC (Clostridioides difficile [15])?
Its MIC is greater than 32000 ng/mL.

What about the MIC (Clostridioides difficile [16]) of the same molecule?
The MIC was 3 ng/mL (≈ 3.65 nM).

And the MIC (Clostridioides difficile [17])?
The MIC was less than 2 ng/mL.

What about the MIC (Clostridioides difficile [18]) of the same molecule?
Its MIC is less than 2 ng/mL.

What about the MIC (Clostridioides difficile [19]) of the same molecule?
The MIC was less than 2 ng/mL.

And the MIC (Clostridioides difficile [20])?
Its MIC is less than 2 ng/mL.

And the MIC (Clostridioides difficile [21])?
Its MIC is less than 2 ng/mL.

And the MIC (Clostridioides difficile [22])?
The MIC was less than 2 ng/mL.

What about the MIC (Clostridioides difficile [23]) of the same molecule?
Its MIC is less than 2 ng/mL.

What about the MIC (Clostridioides difficile [24]) of the same molecule?
Its MIC is less than 2 ng/mL.

And the MIC (Clostridioides difficile [25])?
Its MIC is less than 2 ng/mL.

What about the MIC (Clostridioides difficile [26]) of the same molecule?
Its MIC is less than 2 ng/mL.

What about the MIC (Clostridioides difficile [27]) of the same molecule?
The MIC was less than 2 ng/mL.

And the MIC (Clostridioides difficile [28])?
The MIC was less than 2 ng/mL.

What about the MIC (Clostridioides difficile [29]) of the same molecule?
The MIC was less than 2 ng/mL.

And the MIC (Clostridioides difficile [30])?
Its MIC is less than 2 ng/mL.

What about the MIC (Clostridioides difficile [31]) of the same molecule?
Its MIC is greater than 32000 ng/mL.

What about the MIC (Clostridioides difficile [32]) of the same molecule?
The MIC was greater than 32000 ng/mL.

What about the MIC (Clostridioides difficile [33]) of the same molecule?
The MIC was less than 2 ng/mL.

What about the MIC (Clostridioides difficile [34]) of the same molecule?
Its MIC is less than 2 ng/mL.

What about the MIC (Clostridioides difficile [35]) of the same molecule?
Its MIC is less than 2 ng/mL.

What about the MIC (Clostridioides difficile [36]) of the same molecule?
Its MIC is less than 2 ng/mL.

What about the MIC (Clostridioides difficile [37]) of the same molecule?
The MIC was less than 2 ng/mL.

What about the MIC (Clostridioides difficile [38]) of the same molecule?
Its MIC is 0.06 ng/mL (≈ 0.0729 nM).

What about the MIC (Clostridioides difficile [39]) of the same molecule?
Its MIC is 0.06 ng/mL (≈ 0.0729 nM).

What about the MIC (Clostridioides difficile [40]) of the same molecule?
The MIC was 0.06 ng/mL (≈ 0.0729 nM).

And the MIC (Clostridioides difficile [41])?
The MIC was 0.06 ng/mL (≈ 0.0729 nM).

What about the MIC (Clostridioides difficile [42]) of the same molecule?
Its MIC is 0.09 ng/mL (≈ 0.109 nM).

And the MIC (Clostridioides difficile [43])?
Its MIC is 0.9 ng/mL (≈ 1.09 nM).

What about the MIC (Clostridioides difficile [44]) of the same molecule?
The MIC was greater than 256000 ng/mL.

What about the MIC (Clostridioides difficile [45]) of the same molecule?
The MIC was 128000 ng/mL (≈ 156000 nM).

What about the MIC (Clostridioides difficile [46]) of the same molecule?
Its MIC is 0.9 ng/mL (≈ 1.09 nM).

What about the MIC (Clostridioides difficile [47]) of the same molecule?
Its MIC is greater than 256000 ng/mL.

And the MIC (Clostridioides difficile [48])?
The MIC was greater than 256000 ng/mL.

And the MIC (Clostridioides difficile [49])?
Its MIC is 0.9 ng/mL (≈ 1.09 nM).

What about the MIC (Clostridioides difficile [50]) of the same molecule?
The MIC was 0.9 ng/mL (≈ 1.09 nM).
